Only a selection was taken, and hits are over-represented in it overall.
Apaf1 activ: activates human Apaf-1 apoptosome. activity change, negative = activation, % at 20 µM. Apaf-1 apoptosome caspase-3 activation, DEVD-Rh110 fluorescence; hits give low values. O14727. actives 0.31% (n = 330,000). AID 489031;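 active = activity change at or below -40% at 20 µM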
Target sequence (O14727 whole entry, looked up): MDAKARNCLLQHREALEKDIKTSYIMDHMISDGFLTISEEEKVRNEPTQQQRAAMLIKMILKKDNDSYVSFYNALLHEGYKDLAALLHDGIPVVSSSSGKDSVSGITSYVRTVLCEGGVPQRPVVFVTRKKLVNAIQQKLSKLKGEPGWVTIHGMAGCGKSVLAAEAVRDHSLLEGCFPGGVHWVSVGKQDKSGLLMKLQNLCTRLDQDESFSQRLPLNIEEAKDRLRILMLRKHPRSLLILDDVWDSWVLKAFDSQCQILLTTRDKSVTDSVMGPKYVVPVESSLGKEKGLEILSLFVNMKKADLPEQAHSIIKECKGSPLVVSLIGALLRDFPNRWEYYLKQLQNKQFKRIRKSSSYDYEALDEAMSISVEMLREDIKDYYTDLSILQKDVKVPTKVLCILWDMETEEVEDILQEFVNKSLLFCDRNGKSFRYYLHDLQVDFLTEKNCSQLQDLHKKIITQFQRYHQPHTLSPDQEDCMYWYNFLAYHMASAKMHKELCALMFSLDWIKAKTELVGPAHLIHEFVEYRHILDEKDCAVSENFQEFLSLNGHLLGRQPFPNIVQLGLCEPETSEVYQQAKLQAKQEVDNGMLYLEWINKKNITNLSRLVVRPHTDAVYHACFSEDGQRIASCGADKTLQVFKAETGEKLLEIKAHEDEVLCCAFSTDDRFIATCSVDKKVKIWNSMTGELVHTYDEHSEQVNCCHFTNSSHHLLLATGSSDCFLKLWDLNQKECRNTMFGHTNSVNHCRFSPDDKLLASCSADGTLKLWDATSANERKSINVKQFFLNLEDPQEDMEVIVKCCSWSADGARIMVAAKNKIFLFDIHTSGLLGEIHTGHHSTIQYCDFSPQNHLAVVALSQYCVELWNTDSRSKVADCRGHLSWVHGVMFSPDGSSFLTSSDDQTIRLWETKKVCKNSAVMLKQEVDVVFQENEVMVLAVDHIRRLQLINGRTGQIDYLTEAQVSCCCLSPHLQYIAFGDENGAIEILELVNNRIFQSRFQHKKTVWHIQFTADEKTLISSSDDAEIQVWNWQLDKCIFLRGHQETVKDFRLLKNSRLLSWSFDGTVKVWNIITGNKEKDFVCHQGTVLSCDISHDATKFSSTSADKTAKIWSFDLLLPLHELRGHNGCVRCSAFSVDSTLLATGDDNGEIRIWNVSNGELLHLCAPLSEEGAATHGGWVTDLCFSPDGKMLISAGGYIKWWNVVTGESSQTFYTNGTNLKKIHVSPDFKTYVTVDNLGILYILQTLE
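Schedule: 30 min preincubation, 50 min reaction, room temperature / System: biochemical Apaf-1 apoptosome reconstitution / Medium: 20 mM HEPES pH 7.5 with CHAPS, BSA / Evaluation: Caspase-3 cleavage activity downstream of Apaf-1 activation / Detection: Caspase-3-released Rh110 fluorescence, 540 nm emission, 480 nm excitation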
Rh110 act interf: interferes with Rh110 fluorescence, flagging false Apaf-1 activators. fluorescence interference (activity change), % at 20 µM, hits read low. Rh110 fluorescence interference, quenched caspase reaction, Ex480/Em540. 980 tested, under 10 active. AID 504616. shares compounds with Apaf1 activ;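 active = mean activity change at or below -40% when tested at 20 µM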
Apaf-1 act conf: confirmation of human Apaf-1 activators; shares compounds with Apaf1 activ; reconstituted apoptosome caspase-3 activity, DEVD-Rh110 fluorescence; hits give low values; activity change, negative = activation, % at 20 µM; actives 5% (n = 980);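 active = mean activity change at or below -40%, meaning activation of 40% or more, at 20 µM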
* marks the source's active call; other numbers are inactive results; x = no result given.

SMILES	Apaf1 activ	Rh110 act interf	Apaf-1 act conf
COC(=O)c1sccc1NC(=O)c1c(C)noc1C	-654*	10	5
Cc1ccc(N=Cc2cccc(O)c2O)c(C)c1	93	x	x
CN(CC(=O)Nc1ccc(Cl)c(C(F)(F)F)c1)C(=O)CC1Sc2ccccc2NC1=O (stereo not given)	51	x	x
C[C@]12CC[C@@H]3c4ccc(OS(=O)(=O)O)cc4CC[C@H]3[C@@H]1CCC2=O	6	x	x
Cc1[nH]n(-c2ccccc2)c(=O)c1N=Nc1nccs1	73	x	x
COC(=O)CCC(=O)OC1(C)C(=O)C=C2C=C(C3CC3)N(CCN3CCOCC3)C=C2C1=O (stereo not given)	46	x	x
C[C@H]1CN([C@@H](C)CO)C(=O)Cc2cc(NC(=O)CCC(F)(F)F)ccc2O[C@H]1CN(C)Cc1ccc(-c2ccccc2)cc1	41	x	x
CCN1C(=C(C#N)C#N)C=Cc2cc(C)ccc21	-49*	5	8
COc1cc2oc3ccccc3c2cc1N(CC(=O)N1CCCCC1)S(=O)(=O)c1ccc(C)cc1	-236*	-8	16
CC1CC(C)CN(CCCNC(=O)CN2C(=O)c3cccnc3Oc3ccc(Cl)cc32)C1 (stereo not given)	-148*	-1	9
CC1CC2(CCCCC2)N2C(=O)C(=O)c3cccc1c32 (stereo not given)	41	x	x
CC(C)(C)C1CCC(CN2C(Nc3ccccc3)=NC[C@@H]2Cc2ccccc2)CC1 (stereo not given in full)	75	x	x
COc1ccc2cc(C(=O)Nc3ccc(Cl)cc3)sc(=O)c2c1OC	-46*	8	13
CC(=O)C1=C(O)C(=O)N(CCc2c[nH]c3ccccc23)C1c1ccco1 (stereo not given)	43	x	x
N#Cc1c(N)n(-c2ccccc2N)c2nc3ccccc3nc12	69	x	x
Clc1ccc(-c2cn3nc4c(nc3n2)CCCC4)cc1	65	x	x
Cc1cc(C(=O)NC(=S)Nc2cccc(C(=O)O)c2C)ccc1[N+](=O)[O-]	-54*	0	11
CSc1ncc(CN2CCc3c([nH]c4ccccc34)C2c2cccc(O)c2)cn1 (stereo not given)	-158*	-4	14
CCN(CCO)c1ccc(NC(=S)Nc2cccc(S(=O)(=O)N(C)C)c2)cc1	43	x	x
CCC(CO)Oc1cc(NCc2cccc(C(F)(F)F)c2)c2ncn(C(C)C)c2c1 (stereo not given)	41	x	x
Cc1ccc(C(=O)NC(C(=O)Nc2ccccc2)c2ccccc2)cc1 (stereo not given)	-55*	8	15
Cc1ccc2nc(-c3ccc(NC(=S)NC4CC(C)(C)NC(C)(C)C4)cc3)sc2c1	50	x	x
CCOc1ccc2nc(NC3=NC(c4ccc(OC)cc4)CC(=O)N3)nc(C)c2c1 (stereo not given)	79	x	x
CC(C)[C@H](NC(=O)N1CCC(Cc2ccccc2)CC1)C(=O)O	42	x	x
COc1ccc2cnn(-c3ccc(OC(F)(F)F)cc3)c(=O)c2c1OC	-49*	1	2
SMILES	Apaf1 activ	Rh110 act interf	Apaf-1 act conf
O=C(Nc1ccc(Cl)c(Cl)c1)Nc1nc(-c2ccccc2)cs1	-366*	11	16
Clc1ccc(N=c2ssnc2Cl)nc1	55	x	x
CC(NC(=O)C1CCN(C(=O)c2cccs2)CC1)c1ccc(S(N)(=O)=O)cc1 (stereo not given)	62	x	x
O=C1Cc2ccccc2C(=O)N1OCc1ccc(Cl)cc1	95	x	x
COC(=O)c1cc(S(=O)(=O)NCc2cccc(Br)c2)c[nH]1	-53*	-1	6
Cc1ccc(-n2nnnc2SCC(=O)N2CCNC2=O)cc1C	-448*	9	9
Cc1cccc(CN2C(=O)c3ccccc3Sc3ccc(C(=O)O)cc32)c1	-53*	10	13
CCOC(=O)CNC(=O)C1c2ccccc2C(=O)N(c2ccc(OC)cc2)C1c1ccc(OC)cc1 (stereo not given)	-42*	0	12
COc1cccc(-c2sc3ccccc3c2-c2ccc(OCCN3CCCCC3)cc2)c1	64	x	x
COCCn1c(=S)[nH]c2cc(OC)c(OC)cc2c1=O	-93*	2	7
FC(F)(F)c1cc(CCN2CCNC[C@@H]2Cc2ccccc2)cc(C(F)(F)F)c1	57	x	x
Cc1ccc(C(=O)NC(=S)NNC(=O)c2cccc([N+](=O)[O-])c2)cc1	-116*	11	20
CCOc1ccc(NC(=O)c2c[nH]n3c(=O)cc(C4CCN(C(=O)OC(C)(C)C)CC4)nc23)cc1	40	x	x
CCn1nc(C)c(NC(=O)CCSc2nc(-c3ccco3)cc(C(F)(F)F)n2)c1C	-246*	-2	16
Nc1ccc(N2CCCCC2)c2nonc12	97	x	x
COCCn1c(=S)[nH]c2cc(C(=O)N3CCN(c4cccc(Cl)c4)CC3)ccc2c1=O	-324*	8	24
C=CCn1c(N)c(C(=O)Nc2ccccc2)c2nc3ccccc3nc21	67	x	x
CCCC(C)NC(=O)c1cc(C(=O)OC)cc([N+](=O)[O-])c1 (stereo not given)	-108*	-2	11
Cc1ccc(/C=C/c2onc(C)c2S(=O)(=O)N2CCC(C(=O)N3CCN(C)CC3)CC2)cc1	45	x	x
CCCNS(=O)(=O)c1ccc(CCC(=O)N2CCCCC2)cc1	-511*	-2	8
Cc1ccc(-n2c(O)c(/C=N/Nc3ccc(S(=O)(=O)N4CCOCC4)cc3[N+](=O)[O-])c3ccccc3c2=O)c(C)c1	51	x	x
COc1ccc(NS(=O)(=O)c2cc(C(=O)N3CCC3)ccc2C)cc1	48	x	x
C/C(=N\NC(=O)c1ccc(NS(=O)(=O)c2cccs2)cc1)c1ccc(Cl)cc1	-46*	1	14
Cc1cc(C)c2nc(N(CCCN(C)C)C(=O)c3ccc4c(c3)CCCC4)sc2c1	42	x	x
COc1ccccc1/C=C1/C(=O)N(c2ccccc2)N=C1C	93	x	x
SMILES	Apaf1 activ	Rh110 act interf	Apaf-1 act conf
COc1ccc(-c2cc(=O)[nH][nH]2)cc1OC	77	x	x
CCN1/C(=C/c2ccc3ccccc3[n+]2CC)C=Cc2ccccc21	41	x	x
CC1(c2ccccc2)NC(=O)N(NC(=O)CSc2n[nH]c(N)n2)C1=O (stereo not given)	-279*	1	2
CN(C=[N+](C)C)c1cccc2c1C(=O)c1ccccc1C2=O	43	x	x
COc1ccc(C(=O)O)cc1NC(=S)NC(=O)CSc1ccc(Cl)cc1	-152*	-11	15
CCCCCCSc1ccc(-c2nc3cnccn3c2NCCCC)cc1	56	x	x
COC(=O)c1c(N)n(-c2ccc(NC(C)=O)cc2)c2nc3ccccc3nc12	49	x	x
CCc1cc(CNC(=O)c2ccc(OC3CCN(CCc4ccccc4)CC3)cc2)on1	-41*	x	x
Cc1[nH]n(-c2ccccc2)c(=O)c1/C=N\NC(=O)C1COc2ccccc2O1 (stereo not given)	54	x	x
CCC(C(=O)NCc1ccco1)n1nc(C)c2c(C)n(-c3ccccc3)nc2c1=O (stereo not given)	-86*	2	13
CN[C@H]1CC[C@@H](c2ccc(Cl)c(Cl)c2)c2ccccc21	50	x	x
Fc1ccccc1Nc1nc(-c2ccncc2)nc2ccccc12	-321*	2	8
CCCCCCSc1cc(-c2nc3cnccn3c2NCCCC)ccc1OC	46	x	x
C=CCn1c(SCC(=O)NCCc2ccccc2)nnc1C1CC1	42	x	x
CN(Cc1cnc2nc(N)nc(N)c2n1)c1ccc(C(=O)N[C@@H](CCC(=O)O)C(=O)O)cc1	3	x	x

High-throughput results deposited in PubChem BioAssay by Sanford-Burnham Center for Chemical Genomics.
